Reference: ChEMBL document CHEMBL1949525, “Boranophosphate isoster controls P2Y-receptor subtype selectivity and metabolic stability of dinucleoside polyphosphate analogues” (J Med Chem, 2012)
Active and inactive are the calls of the source. No cut-off for these calls is given here.

How the values were obtained:
[1] = biological target: T1, P2Y purinoceptor 2 (Homo sapiens, UniProt P41231); assay: Agonist activity at human P2Y purinoceptor 2 expressed in human 1321N1 cells assessed as increase in intracellular calcium concentration at 100 uM by spectrofluorimetry; assay type: functional, cell-based
T1 sequence (P41231 whole entry): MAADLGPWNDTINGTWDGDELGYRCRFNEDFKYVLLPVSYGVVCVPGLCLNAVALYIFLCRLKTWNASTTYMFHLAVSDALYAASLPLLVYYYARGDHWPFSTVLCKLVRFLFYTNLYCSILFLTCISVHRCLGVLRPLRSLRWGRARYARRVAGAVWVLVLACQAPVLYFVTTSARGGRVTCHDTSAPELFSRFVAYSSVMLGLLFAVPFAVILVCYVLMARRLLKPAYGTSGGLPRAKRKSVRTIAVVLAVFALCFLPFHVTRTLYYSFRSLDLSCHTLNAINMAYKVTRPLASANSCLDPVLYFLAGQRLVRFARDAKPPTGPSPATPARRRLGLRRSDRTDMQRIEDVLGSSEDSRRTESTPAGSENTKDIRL

[2] = biological target: P2Y purinoceptor 6 (Rattus norvegicus) (UniProt Q63371); assay: Antagonist activity at rat P2Y purinoceptor 6 expressed in human 1321N1 cells assessed as inhibition of UDP-induced increase in intracellular calcium concentration by spectrofluorimetry; assay type: functional, cell-based
P2Y purinoceptor 6 (Rattus norvegicus), sequence (Q63371 whole entry): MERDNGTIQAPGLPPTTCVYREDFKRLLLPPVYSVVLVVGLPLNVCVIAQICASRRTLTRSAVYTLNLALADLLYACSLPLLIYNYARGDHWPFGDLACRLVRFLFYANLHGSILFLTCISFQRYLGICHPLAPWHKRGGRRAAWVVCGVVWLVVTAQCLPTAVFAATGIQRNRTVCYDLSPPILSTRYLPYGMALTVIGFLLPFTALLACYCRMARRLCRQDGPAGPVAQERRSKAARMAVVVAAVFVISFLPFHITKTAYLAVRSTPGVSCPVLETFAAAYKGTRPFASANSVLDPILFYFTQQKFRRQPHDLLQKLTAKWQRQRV
Outline: (§1)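 Fura-2-loaded 1321N1 transfectants (turkey P2Y1, human P2Y2/P2Y4, rat P2Y6) in Hepes-buffered saline, pH 7.4, at 37 °C. Analogues were tested against equimolar reference agonist: 2-MeS-ADP for P2Y1, UTP for P2Y2/4, UDP for P2Y6. Blockade of the [Ca2+]i rise was followed by dual-excitation spectrofluorometry.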

[3] = biological target: P2Y purinoceptor 1 (Meleagris gallopavo) (UniProt P49652); assay: Agonist activity at turkey P2Y purinoceptor 1 expressed in human 1321N1 cells assessed as increase in intracellular calcium concentration at 100 uM by spectrofluorimetry; assay type: functional, cell-based
P2Y purinoceptor 1 (Meleagris gallopavo), sequence (P49652 whole entry): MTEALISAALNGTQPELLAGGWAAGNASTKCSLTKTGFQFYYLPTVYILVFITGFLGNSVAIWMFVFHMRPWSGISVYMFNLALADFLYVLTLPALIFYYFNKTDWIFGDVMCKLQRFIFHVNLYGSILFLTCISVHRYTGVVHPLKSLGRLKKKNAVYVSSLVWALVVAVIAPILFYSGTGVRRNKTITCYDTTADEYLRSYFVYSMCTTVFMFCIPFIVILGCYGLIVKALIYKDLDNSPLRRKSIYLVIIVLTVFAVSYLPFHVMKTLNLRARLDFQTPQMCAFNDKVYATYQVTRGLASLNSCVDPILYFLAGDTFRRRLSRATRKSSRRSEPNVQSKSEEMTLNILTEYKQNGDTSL

[4] = biological target: P2Y purinoceptor 4 (Homo sapiens, UniProt P51582); assay: Antagonist activity at human P2Y purinoceptor 4 expressed in human 1321N1 cells assessed as inhibition of UTP-induced increase in intracellular calcium concentration by spectrofluorimetry; assay type: functional, cell-based; outline: as §1
P2Y purinoceptor 4, sequence (P51582 whole entry): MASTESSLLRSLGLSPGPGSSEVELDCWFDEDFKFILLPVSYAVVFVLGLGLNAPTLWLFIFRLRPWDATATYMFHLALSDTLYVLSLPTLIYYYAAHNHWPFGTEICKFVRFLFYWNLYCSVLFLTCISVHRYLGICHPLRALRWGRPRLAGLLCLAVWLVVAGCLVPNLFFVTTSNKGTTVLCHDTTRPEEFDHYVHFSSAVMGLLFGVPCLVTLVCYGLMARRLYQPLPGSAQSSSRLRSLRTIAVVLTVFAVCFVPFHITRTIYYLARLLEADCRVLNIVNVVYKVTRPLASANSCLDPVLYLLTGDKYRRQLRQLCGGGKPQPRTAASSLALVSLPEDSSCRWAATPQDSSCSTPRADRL

[5] = biological target: P2Y purinoceptor 1 (Meleagris gallopavo) (UniProt P49652); assay: Antagonist activity at turkey P2Y purinoceptor 1 expressed in human 1321N1 cells assessed as inhibition of 2-Sme-ADP-induced increase in intracellular calcium concentration by spectrofluorimetry; assay type: functional, cell-based; outline: as §1
[6] = biological target: T1, P2Y purinoceptor 2; assay: Antagonist activity at human P2Y purinoceptor 2 expressed in human 1321N1 cells assessed as inhibition of UTP-induced increase in intracellular calcium concentration by spectrofluorimetry; assay type: functional, cell-based; outline: as §1
[7] = biological target: P2Y purinoceptor 6 (Rattus norvegicus) (UniProt Q63371); assay: Agonist activity at rat P2Y purinoceptor 6 expressed in human 1321N1 cells assessed as increase in intracellular calcium concentration at 100 uM by spectrofluorimetry; assay type: functional, cell-based
[8] = Stability of the compound assessed as human e-NPP1-mediated hydrolysis at pH 8.5 after 20 mins by HPLC analysis; assay type: ADME; conditions: buffer, pH 8.5, 20 min
Outline: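 Human NPP1 preparation preincubated 3 min at 37 °C in 1 mM CaCl2, 200 mM NaCl, 10 mM KCl, 100 mM Tris, pH 8.5. Started with 0.2 mM dinucleotide solution (added volume) and stopped after 20 min in ice-cold perchloric acid. Neutralised with KOH, then NMP formation followed by HPLC. Percent substrate hydrolysed is the mean of two experiments run in triplicate.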

[9] = Chemical stability of the compound at physiological conditions; assay type: physicochemical
[10] = Chemical stability of the compound at pH mimicking gastric juice acidity; assay type: physicochemical; conditions: simulated gi fluid
[11] = Stability of the compound assessed as human e-NPP3-mediated compound hydrolysis by HPLC analysis; assay type: ADME
[12] = Selectivity ratio of EC50 for rat P2Y purinoceptor 6 receptor to EC50 for turkey P2Y purinoceptor 1 receptor
Outline: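 1321N1 astrocytoma cells lacking endogenous P2Y receptors, stably transfected with turkey P2Y1, human P2Y2, human P2Y4 or rat P2Y6, grown in DMEM with 5% FBS, penicillin/streptomycin and 500 µg/mL G-418. Fura-2-loaded cell suspensions were exposed at 37 °C in 10 mM Hepes-buffered saline, pH 7.4, with 1 mM CaCl2 and 1 mM MgCl2. Peak [Ca2+]i rise by dual-excitation spectrofluorometry across concentrations; EC50 from curve fits; three experiments on separate days per subtype.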

| Compound | Activity [1] | Activity [2] | Activity [3] | Activity [4] | Activity [5] | Activity [6] | Activity [7] | Stability [8] | Stability [9] | Stability [10] | Stability [11] | Ratio EC50 [12] |
| --- | --- | --- | --- | --- | --- | --- | --- | --- | --- | --- | --- | --- |
| BP(=O)(OP(=O)(O)OC[C@H]1O[C@@H](n2ccc(=O)[nH]c2=O)[C@H](O)[C@@H]1O)OP(=O)(O)OP(=O)(O)OC[C@H]1O[C@@H](n2ccc(=O)[nH]c2=O)[C@H](O)[C@@H]1O.CCCCN(CCCC)CCCC.CCCCN(CCCC)CCCC.CCCCN(CCCC)CCCC.CCCCN(CCCC)CCCC (stereo in doubt; 7A) | Active | inactive | Active | inactive | inactive | inactive |  |  |  |  |  |  |
| BP(=O)(OP(=O)(O)OC[C@H]1O[C@@H](n2cnc3c(N)ncnc32)[C@H](O)[C@@H]1O)OP(=O)(O)OC[C@H]1O[C@@H](n2cnc3c(N)ncnc32)[C@H](O)[C@@H]1O.CCCCN(CCCC)CCCC.CCCCN(CCCC)CCCC.CCCCN(CCCC)CCCC |  |  |  |  |  |  |  | Stable | Stable | Stable | Stable |  |
| BP(=O)(OP(=O)(O)OC[C@H]1O[C@@H](n2cnc3c(N)ncnc32)[C@H](O)[C@@H]1O)OP(=O)(O)OP(=O)(O)OC[C@H]1O[C@@H](n2ccc(=O)[nH]c2=O)[C@H](O)[C@@H]1O.CCCCN(CCCC)CCCC.CCCCN(CCCC)CCCC.CCCCN(CCCC)CCCC.CCCCN(CCCC)CCCC (mixture of isomers) |  |  |  |  |  |  |  |  |  |  |  | 42 |

The remaining lines, values ahead:

| Activity [1] | Activity [2] | Activity [3] | Activity [4] | Activity [5] | Activity [6] | Activity [7] | Stability [8] | Stability [9] | Stability [10] | Stability [11] | Ratio EC50 [12] | Compound |
| --- | --- | --- | --- | --- | --- | --- | --- | --- | --- | --- | --- | --- |
|  | inactive |  | inactive | inactive | inactive | Active |  |  |  |  |  | BP(=O)(OP(=O)(O)OC[C@H]1O[C@@H](n2cnc3c(N)ncnc32)[C@H](O)[C@@H]1O)OP(=O)(O)OP(=O)(O)OC[C@H]1O[C@@H](n2cnc3c(N)ncnc32)[C@H](O)[C@@H]1O.CCCCN(CCCC)CCCC.CCCCN(CCCC)CCCC.CCCCN(CCCC)CCCC.CCCCN(CCCC)CCCC (stereo in doubt; 6B) |
|  | inactive |  | inactive | inactive | inactive | Active |  |  |  |  |  | BP(=O)(OP(=O)(O)OC[C@H]1O[C@@H](n2cnc3c(N)ncnc32)[C@H](O)[C@@H]1O)OP(=O)(O)OP(=O)(O)OC[C@H]1O[C@@H](n2cnc3c(N)ncnc32)[C@H](O)[C@@H]1O.CCCCN(CCCC)CCCC.CCCCN(CCCC)CCCC.CCCCN(CCCC)CCCC.CCCCN(CCCC)CCCC (stereo in doubt; 6A) |
